Source: ChEMBL document CHEMBL4257478, “Design, synthesis and evaluation of (R)-3-(7-(methyl(7H-pyrrolo[2,3-d]pyrimidin-4-yl)amino)-5-azaspiro[2.4]heptan-5-yl)-3-oxopropanenitrile as a JAK1-selective inhibitor” (Medchemcomm, 2018)
The source made the active and inactive calls. No cut-off for these calls is given here.

Assays:
[1] = Oral bioavailability in Sprague-Dawley rat at 10 mg/kg after 0.25 to 24 hrs by LC-MS/MS method; format: ADME, organism-based; details: in vivo
Outline: (§1)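 Male Sprague Dawley rats, 7–8 weeks old, n=4, fasted 16 h. Free base given at 10 mg/kg po as a corn oil suspension (5 mL/kg); a 5 mg/kg iv arm used 10% ethanol/90% PEG400. Plasma sampled 0.25–24 h, acetonitrile-precipitated with internal standard, and measured by LC-MS/MS. Parameters derived by non-compartmental analysis.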

[2] = Half life in Sprague-Dawley rat at 5 mg/kg, iv after 0.08 to 24 hrs by LC-MS/MS method; format: ADME, organism-based; details: in vivo
Outline: (§2)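 Male Sprague Dawley rats, 7-8 weeks old, n=4 per group. IV dose 5 mg/kg free base in 10% ethanol/90% PEG400; oral dose 10 mg/kg as corn oil suspension after 16 h fast. Blood taken 0.08-24 h (IV) or 0.25-24 h (PO). Plasma diluted in acetonitrile with internal standard, analysed by LC-MS/MS, parameters by non-compartmental analysis.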

[3] = Tmax in Sprague-Dawley rat at 10 mg/kg, po after 0.25 to 24 hrs by LC-MS/MS method; format: ADME, organism-based; details: in vivo; outline: as §1
Rattus norvegicus [4] = experiment: AUC (0 to t) in Sprague-Dawley rat at 10 mg/kg, po after 0.25 to 24 hrs by LC-MS/MS method; format: ADME, organism-based; set-up: time lower 0.25 hr, dose 10 mg/kg, time upper 24 hr, route oral; details: in vivo; outline: as §2
[5] = Cmax in Sprague-Dawley rat at 10 mg/kg, po after 0.25 to 24 hrs by LC-MS/MS method; format: ADME, organism-based; set-up: dose 10 mg/kg, route oral; details: in vivo; outline: as §2
Rattus norvegicus [6] = experiment: AUC (0 to infinity) in Sprague-Dawley rat at 5 mg/kg, iv after 0.08 to 24 hrs by LC-MS/MS method; format: ADME, organism-based; set-up: dose 5 mg/kg, time infinity, route intravenous; details: in vivo; outline: as §2
Rattus norvegicus [7] = experiment: AUC (0 to infinity) in Sprague-Dawley rat at 10 mg/kg, po after 0.25 to 24 hrs by LC-MS/MS method; format: ADME, organism-based; set-up: dose 10 mg/kg, route oral, time infinity; details: in vivo; outline: as §2
[8] = MRT in Sprague-Dawley rat at 10 mg/kg, po after 0.25 to 24 hrs by LC-MS/MS method; format: ADME, organism-based; details: in vivo; outline: as §2
Rattus norvegicus [9] = experiment: AUC (0 to t) in Sprague-Dawley rat at 5 mg/kg, iv after 0.08 to 24 hrs by LC-MS/MS method; format: ADME, organism-based; set-up: time upper 24 hr, time lower 0.08 hr, dose 5 mg/kg, route intravenous; details: in vivo; outline: as §2
[10] = MRT in Sprague-Dawley rat at 5 mg/kg, iv after 0.08 to 24 hrs by LC-MS/MS method; format: ADME, organism-based; details: in vivo; outline: as §2
[11] = Half life in Sprague-Dawley rat at 10 mg/kg, po after 0.25 to 24 hrs by LC-MS/MS method; format: ADME, organism-based; details: in vivo; outline: as §2
Mus musculus [12] = experiment: Antiarthritic activity in collagen-induced DBA1/J mouse arthritis model assessed as decrease in ratio of bone surface to bone volume of right hind ankle joint at 100 mg/kg, po qd measured on day 19 by micro-CT analysis; format: functional, organism-based
Outline: (§3)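 Male DBA1/J mice, 6 weeks old, immunized s.c. at the tail base with type II collagen (2 mg/mL) in complete Freund's adjuvant (1:1, 0.1 mL), then boosted at day 21 with collagen in incomplete Freund's adjuvant. Clinical scores taken twice weekly for 18 days; serum IL-6 and TNF-α measured after autopsy; right hind ankle assessed by histopathology and by micro-CT for bone surface/volume.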

Mus musculus [13] = experiment: Antiarthritic activity in collagen-induced DBA1/J mouse arthritis model assessed as decrease in serum TNF-alpha levels at 100 mg/kg, po qd measured on day 19 by ELISA; format: functional, organism-based; outline: as §3
Mus musculus [14] = experiment: Antiarthritic activity in collagen-induced DBA1/J mouse arthritis model assessed as decrease in paw volume at 100 mg/kg, po qd measured on day 1 and 15 by plethysmometer
Mus musculus [15] = experiment: Antiarthritic activity in collagen-induced DBA1/J mouse arthritis model assessed as decrease in serum IL-6 levels at 100 mg/kg, po qd measured on day 19 by ELISA; format: functional, organism-based; outline: as §3
Mus musculus [16] = experiment: Antiarthritic activity in collagen-induced DBA1/J mouse arthritis model assessed as decrease in right hind ankle joint thickness at 100 mg/kg, po qd measured on day 19 by hematoxylin-eosin staining-based assay; format: functional, organism-based; outline: as §3
Rattus norvegicus [17] = experiment: Antiarthritic activity in adjuvant-induced SPF LEW/SsNSlc rat arthritis model assessed as decrease in clinical arthritis score at 20 mg/kg, po qd measured on day 14; format: functional, organism-based
Outline: (§4)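 Lewis rats were 10 weeks old after 2 weeks acclimation. Immunized s.c. at the tail base with 0.1 mL complete Freund's adjuvant containing 10 mg/mL heat-killed mycobacterium. From day 12 post-immunization (day 1), n=10 per group, oral dosing once daily for 14 days, vehicle corn oil. Clinical score and hind paw measured twice weekly.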

Rattus norvegicus [18] = experiment: Antiarthritic activity in adjuvant-induced SPF LEW/SsNSlc rat arthritis model assessed as paw thickness at 20 mg/kg, po qd measured on day 14; format: functional; outline: as §4
Mus musculus [19] = experiment: Antiarthritic activity in collagen-induced DBA1/J mouse arthritis model assessed as decrease in infiltration of inflammatory cells in right hind ankle joints at 100 mg/kg, po qd measured on day 19 by hematoxylin-eosin staining-based assay; format: functional, organism-based; outline: as §3
Mus musculus [20] = experiment: Antiarthritic activity in collagen-induced DBA1/J mouse arthritis model assessed as decrease in articular surface cartilage thickness in right hind ankle joints at 100 mg/kg, po qd measured on day 19 by hematoxylin-eosin staining-based assay; format: functional, organism-based; outline: as §3
Mus musculus [21] = experiment: Antiarthritic activity in collagen-induced DBA1/J mouse arthritis model assessed as decrease in clinical arthritis score at 100 mg/kg, po qd measured twice weekly for 18 days; format: functional, organism-based; outline: as §3

Row | bioavailability [1] [%] | half-life [2] [h] | Tmax [3] [h] | AUCt (Rattus norvegicus [4]) [ng·h/mL] | Cmax [5] [ng/mL] | AUC (Rattus norvegicus [6]) [ng·h/mL] | AUC (Rattus norvegicus [7]) [ng·h/mL] | MRT [8] [h] | AUCt (Rattus norvegicus [9]) [ng·h/mL] | MRT [10] [h] | half-life [11] [h] | Structure (SMILES) | other results
1 | 68 | 1 | 0.4 | 1900 | 1000 | 1400 | 1900 | 1.5 | 1400 | 0.9 | 1 | CN(c1ncnc2[nH]ccc12)[C@H]1CN(C(=O)CC#N)CC12CC2.O=C(O)C(O)C(O)C(=O)O | 
2 |  |  |  |  |  |  |  |  |  |  |  | O=C(Nc1nc2cccc(-c3ccc(CN4CCS(=O)(=O)CC4)cc3)n2n1)C1CC1 [FILGOTINIB] | Activity (Mus musculus [12]): Active; Activity (Mus musculus [13]): Active; Activity (Mus musculus [14]): Active; Activity (Mus musculus [15]): Active; Activity (Mus musculus [16]): Active; Activity (Rattus norvegicus [17]): Active; Activity (Rattus norvegicus [18]): 10.32 mm; Activity (Mus musculus [19]): Active; Activity (Mus musculus [20]): Active; Activity (Mus musculus [21]): Active
3 | 58 | 4.3 | 0.5 | 2400 | 1200 | 2000 | 2400 | 2.3 | 2000 | 1.2 | 3.6 | CN(c1ncnc2[nH]ccc12)[C@H]1CN(C(=O)CC#N)CC12CC2.O=C(O)CC(O)(CC(=O)O)C(=O)O | 
